Screening data deposited in PubChem by several laboratories.
This excerpt belongs to a sample that is enriched for hits.
CTSL1 counter: counter-screen for PFM18AAP inhibitors: inhibitors of F. hepatica cathepsin L1 | recombinant F. hepatica cathepsin L1, Z-Leu-Arg-MCA fluorescence | inhibition, % at 5.96 µM | 300,000 compounds, 0.49% hits | AID 1906;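 active = inhibition above the mean of all tested compounds plus 3 SD, set per screening campaign, cut at about 17% in these data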;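 also: 0% = plate median of test compound wells and 100% = 1 µM Z-Phe-Ala-diazomethylketone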
UCH37 inh: blocks the human deubiquitinase UCH37; Q9Y5K5; purified proteasome/UCH37, Ub-AMC cleavage fluorescence; inhibition, % (concentration not given with the values); 330,000 compounds, 0.33% hits; AID 588478;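 active = mean inhibition over replicate wells above about 20%, limit read from the data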;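 also: 0% = compound-free wells with enzyme and 100% = wells lacking proteasome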
Target sequence (Q9Y5K5 whole entry, looked up): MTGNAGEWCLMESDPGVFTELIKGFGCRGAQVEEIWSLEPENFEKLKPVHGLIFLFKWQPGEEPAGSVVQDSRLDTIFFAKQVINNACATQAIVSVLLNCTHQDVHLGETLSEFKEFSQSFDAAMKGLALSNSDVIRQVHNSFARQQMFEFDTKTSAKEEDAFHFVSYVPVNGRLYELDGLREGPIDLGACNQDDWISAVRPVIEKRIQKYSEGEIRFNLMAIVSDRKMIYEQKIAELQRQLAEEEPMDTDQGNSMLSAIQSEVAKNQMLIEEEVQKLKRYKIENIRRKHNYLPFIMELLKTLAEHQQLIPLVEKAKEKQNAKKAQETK
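Schedule: 30 min plus 25 min, room temperature / Material: human UCH37 within purified proteasomes / Technique: AMC fluorescence intensity at 355/460 nm / Buffer or medium: pH 7.4 Tris-HCl (50 mM) with ovalbumin, ATP-MgCl2, DTT / Controls: wells without proteasome as full block, compound-free enzyme plus substrate as uninhibited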
CHOP inhibitor: inhibitors of CHOP induction in ER stress response | 220,000 compounds, 3.8% hits | AID 2732 | CHO-K1 CHOP-promoter luciferase, tunicamycin-induced, 15-18 h | inhibition, % at 10 µM;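 active = compounds that reduced the stress-induced luciferase reporter signal by more than about 70% of percent inhibition, limit read from the data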;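 also: 0% = tunicamycin plus vehicle and 100% = wells without tunicamycin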
UPR CHOP act: apoptotic UPR (CHOP) activation. CHO-CHOP luciferase reporter, luminescence; percent of tunicamycin response over DMSO baseline. activation, % at 10 µM. 330,000 compounds, 0.34% hits. AID 449763;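 active = at 10 µM dose, activation of 40% or more, normalized to positive control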;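 also: 100% = tunicamycin at 10 µg/mL and 0% = DMSO alone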
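Test system: CHO CHOP reporter cells. Input: 500 CHO-CHOP cells per well. Medium: F12 with 10% FBS. Technique: luciferase luminescence. Measure: percent activation relative to tunicamycin control. Dosing: 10 µM compound, 0.5% DMSO. Timing: 16-18 h cell attachment, then 6 h compound exposure, 37 °C.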
XBP1 UPR activ: activators of adaptive arm of unfolded protein response (XBP1); CHO-XBP1 luciferase reporter, IRE1-XBP1 UPR activation, luminescence; percent of tunicamycin response, DMSO as zero; activation, % at 20 µM; 330,000 compounds, 0.33% hits; AID 463104;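 active = versus positive control, 20 µM dose yields 30% or more activation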;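 also: 100% = tunicamycin at 10 µg/mL and 0% = DMSO only wells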
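incubation = overnight seeding at 37 °C, 6 h compound treatment at 37 °C | assay system = CHO-XBP1 cells stably carrying IRE1-XBP1-driven luciferase reporter | input = 1000 cells per well | detection = luciferase luminescence | dosing = single point, 20 µM final compound, 1% DMSO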
XBP1 UPR conf: adaptive UPR (XBP1) activation, confirmed | shares compounds with XBP1 UPR activ | CHO-XBP1 IRE1-XBP1 luciferase reporter, luminescence | activation, % at 20 µM | 1,000 compounds, 63% hits;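 active = reporter signal at least 30% of the positive control's activation in two or more of four replicate wells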;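 also: plate controls were DMSO negative control for no effect and tunicamycin 10 µg/mL positive control for full effect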
Active calls of the source: *; · = no result shown.

SMILES | CTSL1 counter | UCH37 inh | CHOP inhibitor | UPR CHOP act | XBP1 UPR activ | XBP1 UPR conf
C[C@H](CO)N1C[C@H](C)[C@@H](CN(C)C(=O)Nc2ccc(C(F)(F)F)cc2)Oc2c(NC(=O)Nc3ccc(C(F)(F)F)cc3)cccc2C1=O | · | · | · | 7 | 37* | 28
O=C(/C=C/c1ccccc1)c1ccccc1 | -1 | 6 | -64 | 4 | 10 | ·
COc1nnc(-c2ccc(N3CCOCC3)c(NC(C)=O)c2)c2ccccc12 | 0 | 2 | -16 | -3 | -1 | ·
Cc1ccc(NC(=O)C(=O)Nc2ccc(C)cn2)nc1 | -4 | -1 | -28 | 4 | 1 | ·
COc1ccc(C(=O)NC(=S)Nc2cc3oc4ccccc4c3cc2OC)cc1 | -5 | · | 78* | 27 | 34* | 11
CN(C)C(=O)CCc1ccc2c3c([nH]c2c1)[C@]1(CCc2ccccc2)[C@@H](C(=O)N2CCCCC2)C[C@H](CC(=O)NCc2ccco2)C(=O)N1CC3 | · | 2 | · | 40 | 33* | 2
O=C(Cc1ccc(Cl)cc1)NN=Cc1cccc(O)c1 | · | 2 | · | · | · | ·
CC(=NNc1nccnc1Cl)c1ccc([N+](=O)[O-])cc1 | · | 4 | · | · | · | ·
O=C(O)c1nnn(-c2ccc(F)cc2F)c1-c1ccccc1 | 0 | -1 | · | 0 | 7 | ·
COc1ccc(NC(=O)N(CCCN(C)C)Cc2cc3cc(OC)ccc3[nH]c2=O)cc1 | 4 | -25 | 3 | 3 | 1 | ·
S=c1[nH]nc(C2CCCCC2)n1N=Cc1ccccc1Br | · | 3 | · | · | · | ·
C=CCn1c(SCC(=O)c2[nH]c(C)c(C(C)=O)c2C)nnc1-c1ccncc1 | -2 | 4 | 4 | 1 | -2 | ·
COc1ccc2cc1Oc1ccc(cc1)C[C@H]1c3c(cc(OC)c4c3Oc3c(ccc5c3[C@H](C2)N(C)CC5)O4)CCN1C | · | · | · | 19 | 68* | 52*
NCCc1c(-c2ccccc2)n(-c2ccccc2)c2ccccc12 | · | 3 | -9 | 4 | 38* | 84*
O=C(Oc1ccc(C=NO)cc1)c1ccccc1 | · | 1 | · | · | · | ·
CCn1nc(C)c(C=NNC(=O)Cc2ccc(Cl)cc2)c1C | · | -15 | · | · | · | ·
COc1ccc(C(=O)/C=C/c2cccs2)c(OC(=O)c2cccc([N+](=O)[O-])c2)c1 | 0 | 5 | -99 | 8 | 42* | 56*
C=CCN=C1S/C(=C/c2cccc([N+](=O)[O-])c2)C(=O)N1CC=C | -3 | 2 | -9 | 9 | 33* | 47*
CNc1nc(Nc2ccc([N+](=O)[O-])cc2)nc(OCC(F)(F)F)n1 | 2 | 3 | · | -1 | 122* | 3
CN(C)C=Nc1c(C#N)cnn1-c1ncnc2sc(-c3ccccc3)cc12 | · | -8 | · | · | · | ·
N#Cc1cc([N+](=O)[O-])ccc1Oc1cccc(C=NNC(=O)c2ccc(Cl)cc2)c1 | · | 3 | · | · | · | ·
COc1cc(OC)cc(C(=O)NNC(=O)c2ccccn2)c1 | -2 | -1 | 16 | -2 | 2 | ·
NC(=Nc1nc2ccccc2o1)NC(=O)c1ccc([N+](=O)[O-])cc1 | · | 4 | · | · | · | ·
CC(=NOC(=O)c1c(-c2ccccc2Cl)noc1C)c1cnccn1 | · | 1 | · | · | · | ·
C=C(C)Cn1c(SCC(=O)NN=Cc2c(O)ccc3ccccc23)nc2ccccc2c1=O | · | 2 | · | · | · | ·
SMILES | CTSL1 counter | UCH37 inh | CHOP inhibitor | UPR CHOP act | XBP1 UPR activ | XBP1 UPR conf
Cn1cc(/C=C(\C#N)C(=O)Nc2cccc([N+](=O)[O-])c2)c2ccccc21 | -2 | 6 | -36 | 26 | 79* | 73*
CCCCCCCC(=O)NN=Cc1ccco1 | · | 3 | · | · | · | ·
O=C(NC(=Nc1nc2ccccc2o1)NC(=O)c1ccccc1)c1ccccc1 | 0 | -51 | 61 | 12 | 32* | 29
CCC(=NNC(N)=O)c1ccc(OC(F)F)cc1 | · | 3 | · | · | · | ·
O=c1cc(CN2CCN(c3ccc(F)cc3)CC2)c2cc3c(cc2o1)CCCC3 | -3 | 2 | -16 | 35 | 100* | 96*
O=C(CSc1ncnc2c1cnn2-c1ccccc1)Nc1ccc2c(c1)OCO2 | 1 | · | 54 | 0 | 2 | ·
Cc1c(Cl)cccc1Nc1nc(NCCO)c2ccccc2n1 | 0 | -15 | · | 9 | 75* | 58*
